Assay results from ChEMBL document CHEMBL3763100, “Structure-guided design of new indoles as negative allosteric modulators (NAMs) of N-methyl-D-aspartate receptor (NMDAR) containing GluN2B subunit” (Bioorg Med Chem, 2016).
Activity calls are given as the source filed them. The calls are words filed in the database; no cut-off is given here.

Tests used:
[1] = target: Glutamate receptor ionotropic, NMDA 2B (Rattus norvegicus, UniProt Q00960); assay: Displacement of [3H]ifenprodil from Wistar rat cerebral cortex GluN2B receptor after 120 mins; type: tissue-based
Chain of Glutamate receptor ionotropic, NMDA 2B (Q00960 whole entry): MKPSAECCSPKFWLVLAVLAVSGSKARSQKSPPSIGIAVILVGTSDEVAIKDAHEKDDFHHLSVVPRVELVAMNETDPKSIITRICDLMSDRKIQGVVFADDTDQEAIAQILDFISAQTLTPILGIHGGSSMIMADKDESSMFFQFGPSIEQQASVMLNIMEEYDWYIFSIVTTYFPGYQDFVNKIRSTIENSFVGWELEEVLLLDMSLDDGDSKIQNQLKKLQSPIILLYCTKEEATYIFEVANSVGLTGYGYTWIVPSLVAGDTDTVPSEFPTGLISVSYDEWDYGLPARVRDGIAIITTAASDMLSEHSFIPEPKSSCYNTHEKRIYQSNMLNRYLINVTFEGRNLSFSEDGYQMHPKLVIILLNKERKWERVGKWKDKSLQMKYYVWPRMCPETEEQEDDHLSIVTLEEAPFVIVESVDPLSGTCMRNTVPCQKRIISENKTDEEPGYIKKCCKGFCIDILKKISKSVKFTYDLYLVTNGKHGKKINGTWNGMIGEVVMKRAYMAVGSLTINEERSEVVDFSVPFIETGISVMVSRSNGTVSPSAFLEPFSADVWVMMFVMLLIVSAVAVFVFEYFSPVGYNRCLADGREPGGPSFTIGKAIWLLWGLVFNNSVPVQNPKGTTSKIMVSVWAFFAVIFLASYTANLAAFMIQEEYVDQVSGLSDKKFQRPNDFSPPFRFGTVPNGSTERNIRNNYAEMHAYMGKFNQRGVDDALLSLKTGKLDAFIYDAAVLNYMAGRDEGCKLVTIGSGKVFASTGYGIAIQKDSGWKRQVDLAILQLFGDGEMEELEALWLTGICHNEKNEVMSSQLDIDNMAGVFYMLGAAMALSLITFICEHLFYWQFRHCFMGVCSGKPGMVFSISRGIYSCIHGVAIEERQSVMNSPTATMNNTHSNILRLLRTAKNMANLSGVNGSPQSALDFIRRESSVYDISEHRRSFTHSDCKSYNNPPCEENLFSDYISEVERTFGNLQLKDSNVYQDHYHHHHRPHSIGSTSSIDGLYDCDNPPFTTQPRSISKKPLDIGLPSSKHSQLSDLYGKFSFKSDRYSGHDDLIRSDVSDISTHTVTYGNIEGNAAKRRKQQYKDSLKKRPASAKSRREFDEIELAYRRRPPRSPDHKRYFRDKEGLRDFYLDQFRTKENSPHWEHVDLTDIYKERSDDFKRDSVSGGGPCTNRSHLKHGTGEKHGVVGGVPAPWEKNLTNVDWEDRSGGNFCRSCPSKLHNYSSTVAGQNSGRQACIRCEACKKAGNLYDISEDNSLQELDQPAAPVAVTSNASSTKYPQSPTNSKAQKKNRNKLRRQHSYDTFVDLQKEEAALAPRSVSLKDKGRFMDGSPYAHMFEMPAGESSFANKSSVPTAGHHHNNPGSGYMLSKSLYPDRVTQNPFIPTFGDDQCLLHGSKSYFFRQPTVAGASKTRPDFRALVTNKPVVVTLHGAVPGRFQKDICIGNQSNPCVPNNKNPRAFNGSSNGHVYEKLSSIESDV

[2] = target: Glutamate receptor ionotropic, NMDA 2B (Rattus norvegicus) (UniProt Q00960); assay: Displacement of [3H]ifenprodil from Wistar rat cerebral cortex GluN2B receptor at 0.1 uM after 120 mins relative to control; type: tissue-based
Chain of Glutamate receptor ionotropic, NMDA 2B (Rattus norvegicus) (Q00960 27-1482 limits assumed): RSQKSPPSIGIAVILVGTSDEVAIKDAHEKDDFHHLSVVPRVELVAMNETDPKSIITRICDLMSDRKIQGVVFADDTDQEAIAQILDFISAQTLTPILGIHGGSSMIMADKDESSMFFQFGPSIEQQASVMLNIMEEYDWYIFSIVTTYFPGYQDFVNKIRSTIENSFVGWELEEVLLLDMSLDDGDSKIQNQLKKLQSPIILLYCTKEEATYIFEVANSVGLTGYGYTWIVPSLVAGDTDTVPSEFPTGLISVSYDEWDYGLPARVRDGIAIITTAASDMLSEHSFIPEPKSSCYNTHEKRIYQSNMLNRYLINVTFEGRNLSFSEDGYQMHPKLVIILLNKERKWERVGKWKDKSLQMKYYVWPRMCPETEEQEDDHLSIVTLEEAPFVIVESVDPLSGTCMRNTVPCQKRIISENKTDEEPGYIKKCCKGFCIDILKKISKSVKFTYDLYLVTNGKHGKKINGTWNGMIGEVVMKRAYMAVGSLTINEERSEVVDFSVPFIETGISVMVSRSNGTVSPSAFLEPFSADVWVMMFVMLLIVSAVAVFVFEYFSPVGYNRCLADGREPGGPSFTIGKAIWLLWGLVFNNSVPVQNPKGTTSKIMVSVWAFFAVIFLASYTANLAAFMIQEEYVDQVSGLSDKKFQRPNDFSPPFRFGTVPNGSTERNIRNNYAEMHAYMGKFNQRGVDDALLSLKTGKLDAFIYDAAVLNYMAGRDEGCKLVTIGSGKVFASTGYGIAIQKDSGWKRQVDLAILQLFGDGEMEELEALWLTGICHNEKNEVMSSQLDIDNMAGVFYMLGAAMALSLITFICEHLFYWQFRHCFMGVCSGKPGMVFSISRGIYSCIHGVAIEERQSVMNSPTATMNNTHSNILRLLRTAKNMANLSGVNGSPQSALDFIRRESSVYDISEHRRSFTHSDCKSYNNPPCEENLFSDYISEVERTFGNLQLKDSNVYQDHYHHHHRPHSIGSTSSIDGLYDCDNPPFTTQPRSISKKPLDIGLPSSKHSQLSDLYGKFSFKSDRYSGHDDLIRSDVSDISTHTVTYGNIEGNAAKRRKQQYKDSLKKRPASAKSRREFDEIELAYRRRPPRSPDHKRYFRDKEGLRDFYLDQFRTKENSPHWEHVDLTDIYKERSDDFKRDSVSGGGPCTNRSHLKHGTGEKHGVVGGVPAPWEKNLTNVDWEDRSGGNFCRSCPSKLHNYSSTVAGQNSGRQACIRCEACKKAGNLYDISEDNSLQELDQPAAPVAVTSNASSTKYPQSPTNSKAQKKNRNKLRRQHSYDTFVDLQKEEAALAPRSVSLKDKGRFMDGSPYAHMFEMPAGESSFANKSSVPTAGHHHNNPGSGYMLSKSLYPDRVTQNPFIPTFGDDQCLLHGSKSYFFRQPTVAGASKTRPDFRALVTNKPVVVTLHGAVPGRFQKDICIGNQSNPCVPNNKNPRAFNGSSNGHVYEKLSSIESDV
In short: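 Male Wistar-derived rat cerebral cortex membranes (175 ± 25 g rats) in Tris-HCl pH 7.4. […] Filtration, washing and counting followed. Test compounds were run at three concentrations in duplicate, with 0.1 μM used for % inhibition.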

Mus musculus = assay: Anticonvulsant activity in DBA/2 mouse assessed as prevention of audiogenic seizures at 100 umol/kg, ip administered 30 mins prior to testing; type: functional, organism-based
In short: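 DBA/2 mice genetically prone to sound-induced seizures (8-12 g, 22-25 days old), groups of 10 of either sex. Dosed ip in fresh 50% DMSO/50% sterile saline, or vehicle alone. After 30 min, 60 s habituation under a dome, then auditory stimulus (12-16 kHz, 109 dB) for 60 s or until tonic extension. Latency to and incidence of wild running, clonus, tonic phases were scored; incidence compared by Fisher's exact test.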

[3] = target: Glutamate receptor ionotropic, NMDA 2B (Rattus norvegicus) (UniProt Q00960); assay: Displacement of [3H]ifenprodil from Wistar rat cerebral cortex GluN2B receptor at 0.1 uM relative to control

Structure (SMILES) | IC50 [1] [nM] | inhibition [2] [%] | inhibition [3] [%] | Activity (Mus musculus)
Cc1ccc(CC2CCN(CC(=O)c3c[nH]c4ccc(O)cc34)CC2)cc1C | 3330 | < 5 |  | 
Oc1ccc2[nH]cc(CCN3CCC(Cc4ccccc4)CC3)c2c1 |  | 42 |  | 
O=C(Cc1c[nH]c2ccc(O)cc12)N1CCC(Cc2ccc(F)cc2)CC1 |  | 19 |  | 
Cc1ccc(CC2CCN(CC(=O)c3c[nH]c4ccc(O)cc34)CC2)cc1 | 83 | 66 |  | inactive

More lines, main results first:

IC50 [1] [nM] | inhibition [2] [%] | inhibition [3] [%] | Structure (SMILES) | Activity (Mus musculus)
 | 9 |  | O=C(CN1CCC(Oc2ccccc2)CC1)c1c[nH]c2ccc(O)cc12 | 
1280 | 16 |  | COc1ccc(CC2CCN(CC(=O)c3c[nH]c4ccc(O)cc34)CC2)cc1 | 
71 | 75 |  | CCc1ccc(CC2CCN(CC(=O)c3c[nH]c4ccc(O)cc34)CC2)cc1 | inactive
 | 5 |  | O=C(Cc1c[nH]c2ccc(O)cc12)N1CCC(Cc2ccccc2)CC1 | 
 |  | 75 | O=C(CN1CCC(Cc2ccccc2)CC1)c1c[nH]c2ccc(O)cc12 | 
